In ChEMBL document CHEMBL6092210, “Synthesis, in vitro and in vivo biological evaluation of novel dual compounds targeting both acetylcholinesterase and serotonergic 5-HT4 receptors with potential interest in the treatment of Alzheimer's disease” (Eur J Med Chem, 2024):

Key:
[1] = molecular target: T1, 5-hydroxytryptamine receptor 4 (Homo sapiens, UniProt Q13639); assay: Inhibition of human recombinant 5HT4 receptor at 1 x 10^-6M incubated for 60 mins relative to control; conditions: dose 1.0 10^-6M
T1 sequence (Q13639 whole entry): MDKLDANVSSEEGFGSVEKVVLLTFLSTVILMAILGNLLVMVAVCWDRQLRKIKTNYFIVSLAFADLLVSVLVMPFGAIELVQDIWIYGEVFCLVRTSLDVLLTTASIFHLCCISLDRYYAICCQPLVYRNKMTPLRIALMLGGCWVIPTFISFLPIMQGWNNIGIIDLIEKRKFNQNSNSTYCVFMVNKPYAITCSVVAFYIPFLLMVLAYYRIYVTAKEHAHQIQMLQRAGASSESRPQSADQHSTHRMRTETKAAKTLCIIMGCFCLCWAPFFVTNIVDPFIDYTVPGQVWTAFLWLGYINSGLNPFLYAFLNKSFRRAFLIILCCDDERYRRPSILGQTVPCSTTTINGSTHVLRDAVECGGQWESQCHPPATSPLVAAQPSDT
Outline: (§1)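 Membranes (2.5 μg protein) from a stable recombinant line expressing h5-HT4(b) receptor. Incubated in duplicate at 25 °C for 60 min with 0.2 nM [3H]-GR113808 in 25 mM Tris pH 7.4, with drug at 10^-6 or 10^-8 M. GF/C filtration; non-specific binding defined with 30 μM serotonin. Ki from five-point inhibition curves, ± SD.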

[2] = molecular target: T1, 5-hydroxytryptamine receptor 4; assay: Inhibition of human recombinant 5HT4 receptor at 1 x 10^-8M incubated for 60 mins relative to control; conditions: dose 1.0 10^-8M; outline: as §1
[3] = molecular target: T2, Acetylcholinesterase (Homo sapiens, UniProt P22303); assay: Inhibition of recombinant human erythrocyte AChE using acetyl-or butyrylthiocholine iodide as substrate at 1 x 10^-6M preincubated for 5 mins followed by substrate addition and measured every min for 10 mins by Ellman's method relative to control; conditions: dose 1.0 10^-6M, time 15.0 min
T2 sequence (P22303 whole entry): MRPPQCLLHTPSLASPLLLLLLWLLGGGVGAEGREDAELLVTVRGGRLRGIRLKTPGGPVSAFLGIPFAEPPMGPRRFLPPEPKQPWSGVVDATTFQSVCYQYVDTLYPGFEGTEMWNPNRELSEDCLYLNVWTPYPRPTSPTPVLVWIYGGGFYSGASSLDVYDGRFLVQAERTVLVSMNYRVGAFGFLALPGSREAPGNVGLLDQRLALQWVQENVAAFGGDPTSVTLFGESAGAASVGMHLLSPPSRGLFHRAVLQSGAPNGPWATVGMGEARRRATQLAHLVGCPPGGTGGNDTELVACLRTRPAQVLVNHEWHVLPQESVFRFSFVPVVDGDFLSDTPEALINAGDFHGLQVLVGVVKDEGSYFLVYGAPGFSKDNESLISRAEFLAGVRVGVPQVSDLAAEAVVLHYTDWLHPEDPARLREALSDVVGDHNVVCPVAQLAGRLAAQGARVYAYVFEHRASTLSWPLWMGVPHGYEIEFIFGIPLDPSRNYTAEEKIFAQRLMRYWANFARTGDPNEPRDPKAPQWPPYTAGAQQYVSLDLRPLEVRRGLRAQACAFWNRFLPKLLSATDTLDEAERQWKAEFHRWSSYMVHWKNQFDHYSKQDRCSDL
Outline: (§2)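 AChE from human erythrocytes (0.05 U final) or recombinant AChE (0.025 U final), diluted in 20 mM HEPES pH 8 with 0.1 % Triton X-100, in an Ellman assay. DTNB is 0.3 mM in phosphate buffer pH 7.4 and compound is in DMSO. Enzyme and compound are preincubated 5 min at 25 °C. Reaction starts with 1 mM acetylthiocholine iodide solution.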

[4] = molecular target: T1, 5-hydroxytryptamine receptor 4; assay: Binding affinity to human recombinant 5HT4 receptor assessed as inhibition constant incubated for 60 mins
[5] = molecular target: T2, Acetylcholinesterase; assay: Inhibition of recombinant human erythrocyte AChE using acetyl-or butyrylthiocholine iodide as substrate preincubated for 5 mins followed by substrate addition and measured every min for 10 mins by Ellman's method
[6] = molecular target: T2, Acetylcholinesterase; assay: Inhibition of recombinant human erythrocyte AChE using acetyl-or butyrylthiocholine iodide as substrate at 1 x 10^-5M preincubated for 5 mins followed by substrate addition and measured every min for 10 mins by Ellman's method relative to control; conditions: dose 1.0 10^-5M, time 15.0 min; outline: as §2

| Structure (SMILES) | inhibition ([1]; tested as the 2H-labelled form) [%] | inhibition ([2]; tested as the 2H-labelled form) [%] | inhibition ([3]; tested as the 2H-labelled form) [%] | inhibition [1] [%] | inhibition [2] [%] | inhibition [3] [%] | Ki [4] [nM] | IC50 [5] [nM] | inhibition [6] [%] |
| --- | --- | --- | --- | --- | --- | --- | --- | --- | --- |
| COc1cc(N)c(Cl)cc1C(=O)CCC1CCN(CC2CCCCC2)CC1 | 98 | 29 | 92 | – | – | – | – | – | – |
| COc1cc(O)c(Cl)cc1C(=O)CCC1CCN(CC2CCCCC2)CC1 | – | – | – | 76 | 2 | 78 | – | – | – |
| CCOc1cc(N)ccc1C(=O)CCC1CCN(CC2CCCCC2)CC1 | – | – | – | 101 | 38 | 93 | 24.7 | 87.1 | – |
| Nc1cc(OCCF)c(C(=O)CCC2CCN(CC3CCCCC3)CC2)cc1I | – | – | – | 101 | 22 | 45 | 521 | – | – |
| CCOc1cc(N)c(Cl)cc1C(=O)CCC1CCN(CC2CCCCC2)CC1 | – | – | – | 103 | 86 | 69 | – | – | – |
| Nc1ccc(C(=O)CCC2CCN(CC3CCCCC3)CC2)cc1 | – | – | – | 80 | 4 | 78 | – | 317 | – |
| CCOc1cc(N)c(I)cc1C(=O)CCC1CCN(CC2CCCCC2)CC1 | – | – | – | 103 | 65 | 51 | 86 | – | – |
| COc1cc(N)c(I)cc1C(=O)CCC1CCN(CC2CCCCC2)CC1 | – | – | – | 103 | 36 | – | – | – | 88 |
| COc1c(C(=O)CCC2CCN(CC3CCCCC3)CC2)cc(F)c(N)c1I | – | – | – | 89 | 2 | 89 | – | 234 | – |
| CC(=O)Nc1cc(O)c(C(=O)CCC2CCN(CC3CCCCC3)CC2)cc1Cl | – | – | – | 47 | 8 | 94 | – | 57.3 | – |
| COc1ccccc1C(=O)CCC1CCN(CC2CCCCC2)CC1 | – | – | – | 102 | 31 | 85 | 121 | 166 | – |
